Results from ChEMBL document CHEMBL4014346, “Lead Optimization Generates CYP11B1 Inhibitors of Pyridylmethyl Isoxazole Type with Improved Pharmacological Profile for the Treatment of Cushing's Disease” (J Med Chem, 2017).
pIC50: −log10 of the molar value.

Tests used:
[1] = target: T1, Cytochrome P450 11B2, mitochondrial (Homo sapiens, UniProt P19099); assay: Inhibition of human CYP11B2 expressed in hamster V79MZ cells using [1,2-3H]-11-deoxycorticosterone as substrate after 6 hrs by HPLC analysis; format: ADME, cell-based
T1 sequence (P19099 whole entry): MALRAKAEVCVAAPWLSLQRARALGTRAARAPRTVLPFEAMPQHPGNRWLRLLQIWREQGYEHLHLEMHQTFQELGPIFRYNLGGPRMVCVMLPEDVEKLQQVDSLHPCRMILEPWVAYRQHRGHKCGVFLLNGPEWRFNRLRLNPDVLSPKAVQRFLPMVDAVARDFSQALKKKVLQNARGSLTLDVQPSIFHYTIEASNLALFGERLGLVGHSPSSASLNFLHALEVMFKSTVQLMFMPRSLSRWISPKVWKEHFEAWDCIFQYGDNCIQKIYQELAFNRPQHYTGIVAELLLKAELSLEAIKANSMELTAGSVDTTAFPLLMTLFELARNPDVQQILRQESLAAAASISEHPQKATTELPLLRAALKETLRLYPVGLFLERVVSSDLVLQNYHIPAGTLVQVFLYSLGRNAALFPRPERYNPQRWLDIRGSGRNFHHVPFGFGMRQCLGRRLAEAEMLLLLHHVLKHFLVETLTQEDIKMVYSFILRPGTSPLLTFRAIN
Outline: (§1)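 V79MZ cells expressing recombinant human CYP11B1 or CYP11B2, or rat CYP11B1, incubated with [1,2-³H]-11-deoxycorticosterone (100 nM) and inhibitor over a range of concentrations; ketoconazole as reference.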

[2] = target: T2, Cytochrome P450 11B1, mitochondrial (Rattus norvegicus, UniProt P15393); assay: Inhibition of rat CYP11B1 expressed in hamster V79MZ cells using [1,2-3H]-11-deoxycorticosterone as substrate after 6 hrs by HPLC analysis; format: cell-based; outline: as §1
T2 sequence (P15393 whole entry): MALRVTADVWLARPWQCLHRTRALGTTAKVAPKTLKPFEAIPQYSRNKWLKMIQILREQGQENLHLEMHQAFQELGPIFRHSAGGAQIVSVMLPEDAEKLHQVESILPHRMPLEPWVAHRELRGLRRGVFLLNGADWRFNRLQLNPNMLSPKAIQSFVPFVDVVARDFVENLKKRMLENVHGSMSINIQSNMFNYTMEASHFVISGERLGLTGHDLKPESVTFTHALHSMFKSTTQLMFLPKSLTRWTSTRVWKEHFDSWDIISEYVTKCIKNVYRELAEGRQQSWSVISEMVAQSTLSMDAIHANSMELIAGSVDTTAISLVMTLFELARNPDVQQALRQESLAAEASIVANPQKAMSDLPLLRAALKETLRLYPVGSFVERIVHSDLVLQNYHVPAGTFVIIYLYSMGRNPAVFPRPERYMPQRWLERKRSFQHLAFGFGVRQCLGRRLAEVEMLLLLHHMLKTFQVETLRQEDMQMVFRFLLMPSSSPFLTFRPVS

CYP2B6 = target: T3, CYP2B6 (Homo sapiens, UniProt P20813); assay: Inhibition of recombinant human CYP2B6 expressed in baculovirus infected insect cell microsomes at 1 uM relative to control; format: ADME
T3 sequence (P20813 whole entry): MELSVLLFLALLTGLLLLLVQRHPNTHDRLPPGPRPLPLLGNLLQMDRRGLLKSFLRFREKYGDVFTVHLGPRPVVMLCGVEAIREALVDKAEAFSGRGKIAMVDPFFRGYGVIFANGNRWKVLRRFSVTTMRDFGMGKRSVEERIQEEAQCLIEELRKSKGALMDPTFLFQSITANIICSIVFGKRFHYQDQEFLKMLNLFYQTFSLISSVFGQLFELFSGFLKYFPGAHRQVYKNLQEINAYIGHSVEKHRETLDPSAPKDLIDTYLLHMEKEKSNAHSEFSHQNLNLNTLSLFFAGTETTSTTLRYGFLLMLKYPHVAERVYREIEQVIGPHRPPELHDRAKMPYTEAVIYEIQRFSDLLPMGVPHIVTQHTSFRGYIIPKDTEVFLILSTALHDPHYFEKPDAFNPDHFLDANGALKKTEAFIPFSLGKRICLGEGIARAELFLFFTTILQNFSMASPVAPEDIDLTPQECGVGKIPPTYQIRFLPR
Outline: (§2)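 Recombinant human CYP1A2, 2B6, 2C9, 2C19, 2D6 and 3A4 in baculovirus-infected insect-cell microsomes, assayed per kit instructions; test compound at 1 µM, percent inhibition.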

CYP2C9 = CYP2C9 (Homo sapiens, UniProt P11712); assay: Inhibition of recombinant human CYP2C9 expressed in baculovirus infected insect cell microsomes at 1 uM relative to control; format: ADME; outline: as §2
CYP2D6 = CYP2D6 (Homo sapiens, UniProt P10635); assay: Inhibition of recombinant human CYP2D6 expressed in baculovirus infected insect cell microsomes at 1 uM relative to control; format: ADME; outline: as §2
CYP3A4 = CYP3A4 (Homo sapiens, UniProt P08684); assay: Inhibition of recombinant human CYP3A4 expressed in baculovirus infected insect cell microsomes at 1 uM relative to control; format: ADME; outline: as §2
[3] = Cytotoxicity against HEK293 cells assessed as reduction in cell viability after 66 hrs by MTT assay; format: cell-based; conditions: human
Outline: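 HEK293 cells seeded at 2x10⁵ per well; 4 h later, compound added at 100–6.25 µM in quadruplicate in 1% DMSO. MTT read-out at 570 nm after 66 h against vehicle control; IC20 derived by curve fitting.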

Salmonella typhimurium [4] = assay: Mutagenicity in Salmonella typhimurium TA98 up to 100 uM by Ames 2 assay; format: toxicity; conditions: salmonella enterica subsp. enterica serovar typhimurium
Outline: (§3)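 AMES II kit with Salmonella typhimurium TA98 and TA7001–TA7006, run with or without rat liver S9 fraction according to the kit instructions.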

Salmonella typhimurium [5] = assay: Mutagenicity in Salmonella typhimurium TA98 up to 100 uM in presence of rat liver S9 fraction by Ames 2 assay; format: toxicity; conditions: salmonella enterica subsp. enterica serovar typhimurium; outline: as §3
Salmonella typhimurium [6] = assay: Mutagenicity in Salmonella typhimurium TA7001/7002/7003/7004/7005/7006 up to 100 uM by Ames 2 assay; format: toxicity; conditions: salmonella enterica subsp. enterica serovar typhimurium; outline: as §3
Salmonella typhimurium [7] = assay: Mutagenicity in Salmonella typhimurium TA7001/7002/7003/7004/7005/7006 up to 100 uM in presence of rat liver S9 fraction by Ames 2 assay; format: toxicity; conditions: salmonella enterica subsp. enterica serovar typhimurium; outline: as §3
[8] = Aqueous solubility of the compound in 2% DMSO up to 24 hrs; format: physicochemical
[9] = Plasma concentration in Sprague-Dawley rat at 100 mg/kg, po administered as single dose after 4 hrs by HPLC-MS/MS analysis; format: ADME, organism-based
Outline: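 One female Sprague-Dawley rat dosed orally with a suspension in 0.5% porcine gelatin/5% mannitol in water, under 2% isoflurane. Tail-vein blood in citrate; plasma precipitated with acetonitrile containing diphenhydramine internal standard and quantified by HPLC-MS/MS.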

Plasma = assay: Plasma concentration in Sprague-Dawley rat at 28 mg/kg, po administered as single dose by HPLC-MS/MS analysis; format: ADME, organism-based; conditions: in vivo
Outline: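 Female Sprague-Dawley rats (244–299 g), 2 animals, given one oral dose under 2% isoflurane as a freshly sonicated suspension in 0.5% porcine gelatin/5% mannitol in water. Tail-vein plasma precipitated with acetonitrile plus diphenhydramine internal standard, quantified by HPLC-MS/MS in duplicate. Noncompartmental analysis; Cmax and Tmax read directly from the concentration–time curve; F derived against iv dosing.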

Chain of CYP2D6 (P10635 whole entry): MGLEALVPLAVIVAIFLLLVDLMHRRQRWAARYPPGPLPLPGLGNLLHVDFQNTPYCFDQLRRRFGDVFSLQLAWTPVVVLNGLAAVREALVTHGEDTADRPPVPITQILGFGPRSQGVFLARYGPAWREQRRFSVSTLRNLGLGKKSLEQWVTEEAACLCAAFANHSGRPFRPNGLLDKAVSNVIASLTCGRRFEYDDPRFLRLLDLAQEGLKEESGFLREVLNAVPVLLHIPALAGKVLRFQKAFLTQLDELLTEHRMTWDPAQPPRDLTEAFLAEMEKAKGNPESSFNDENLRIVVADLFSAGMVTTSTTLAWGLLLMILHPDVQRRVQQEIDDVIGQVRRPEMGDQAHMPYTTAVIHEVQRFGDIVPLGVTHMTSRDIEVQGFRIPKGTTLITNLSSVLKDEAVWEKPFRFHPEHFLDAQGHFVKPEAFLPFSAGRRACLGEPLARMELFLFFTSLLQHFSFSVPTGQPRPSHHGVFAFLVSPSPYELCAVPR
Chain of CYP3A4 (P08684 whole entry): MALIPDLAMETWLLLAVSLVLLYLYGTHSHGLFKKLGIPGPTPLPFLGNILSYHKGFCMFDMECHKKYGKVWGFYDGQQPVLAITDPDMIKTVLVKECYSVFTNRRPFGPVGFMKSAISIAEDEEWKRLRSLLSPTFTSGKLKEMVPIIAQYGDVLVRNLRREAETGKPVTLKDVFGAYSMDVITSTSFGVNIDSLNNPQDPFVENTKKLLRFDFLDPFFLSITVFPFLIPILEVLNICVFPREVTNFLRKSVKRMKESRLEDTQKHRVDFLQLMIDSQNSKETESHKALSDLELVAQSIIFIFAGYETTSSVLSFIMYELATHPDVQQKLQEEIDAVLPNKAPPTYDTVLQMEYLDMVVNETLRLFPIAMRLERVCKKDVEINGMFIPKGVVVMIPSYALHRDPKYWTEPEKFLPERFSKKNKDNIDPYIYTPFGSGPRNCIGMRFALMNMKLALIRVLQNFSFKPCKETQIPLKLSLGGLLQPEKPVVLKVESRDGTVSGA
Chain of CYP2C9 (P11712 whole entry): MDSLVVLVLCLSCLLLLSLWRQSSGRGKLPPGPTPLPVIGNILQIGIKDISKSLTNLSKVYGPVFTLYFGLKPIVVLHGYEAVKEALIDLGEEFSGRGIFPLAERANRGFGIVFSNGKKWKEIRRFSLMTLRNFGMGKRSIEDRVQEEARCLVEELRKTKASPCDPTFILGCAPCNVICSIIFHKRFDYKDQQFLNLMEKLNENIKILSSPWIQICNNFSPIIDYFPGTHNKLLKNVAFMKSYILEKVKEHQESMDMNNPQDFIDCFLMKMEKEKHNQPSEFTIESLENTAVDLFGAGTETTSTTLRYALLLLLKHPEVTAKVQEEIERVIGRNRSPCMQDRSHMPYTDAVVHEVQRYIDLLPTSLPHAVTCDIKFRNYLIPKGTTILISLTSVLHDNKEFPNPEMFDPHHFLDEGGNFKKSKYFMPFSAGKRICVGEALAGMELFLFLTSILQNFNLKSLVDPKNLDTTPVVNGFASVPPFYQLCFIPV

pIC50 [1] | pIC50 [2] | inhibition at 1 µM (CYP2B6) [%] | inhibition at 1 µM (CYP2C9) [%] | inhibition at 1 µM (CYP2D6) [%] | inhibition at 1 µM (CYP3A4) [%] | solubility at 24 h [8] [µM] | concentration at 4 h [9] [µM] | concentration (Plasma) [µM] | Structure (SMILES) | IC20 at 66 h [3] [nM] | Activity (Salmonella typhimurium [4]) | Activity (Salmonella typhimurium [5]) | Activity (Salmonella typhimurium [6]) | Activity (Salmonella typhimurium [7])
7.09 | 5.40 | 3 | 28 | 0 | 61 | > 200 | 0.3 |  | Cc1cncc(Cc2cc(-c3ccccc3)no2)c1 | 28000 | Non-Toxic | Non-Toxic | Non-Toxic | Non-Toxic
7.57 | 5.74 | 19 | 17 | 8 | 33 | > 200 | 106 | 4.11 | COc1cncc(Cc2cc(-c3ccccc3)no2)c1 | 42000 | Non-Toxic | Non-Toxic | Non-Toxic | Non-Toxic
